Where two headings read alike, the source gives them in different places.

In general, IC50 refers to the concentration that inhibits the measured activity by half.

Test [1] concerns murine mammary carcinoma cell line (4T1). Description: MTT anti-proliferative assay, 4T1. It counts as cell-based. Particulars: read-out: 4T1 IC50, 48-hour treatment, mean ± SD (n = 2).
Test [2] has as its system human breast cancer cell line (MCF-7). Kind of test: MTT anti-proliferative assay, MCF-7. In kind it is cell-based. For orientation: Formazan colour is commonly taken as a measure of viable cells.
For test [3], the system named is normal human embryonic kidney (HEK-293) cell line. Kind of test: MTT cytotoxicity towards normal cell line HEK-293. In kind it is cell-based.
The test system of test [4] is prostatic small cell carcinoma cell line (PC-3). Description: MTT anti-proliferative assay, PC-3. In kind it is cell-based.
Test [5] has as its system MCF-7 cells. Description: Nuclear staining assay. In kind it is cell-based, human. Conditions: MCF-7, IC50, 48 hours, vs control and BG-45.
Test [6] has as its system MCF-7 cells. Kind of test: annexin-V/FITC-PI apoptosis assay. In kind it is cell-based, human. Particulars: MCF-7, 48 hours, at respective IC50.
Test [7] concerns MCF-7 cells. Kind of test: ROS generation. It counts as cell-based, human. Conditions: MCF-7, IC50 dose, vs 1% DMSO control. In short, it runs like this:
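After 24 h in 12-well plates, MCF-7 cells were treated for 48 h with test compound, reference compound, or 1% DMSO as control. Medium was replaced with 10 μM DCFH-DA for 10 min at 37 °C in darkness. DCF fluorescence was imaged by laser scanning confocal microscopy at 60× (ex 485 nm, em 535 nm). Intensity was quantified by image analysis as relative fluorescence (%) versus control. Data are mean standard deviation (n = 2), with one-way ANOVA.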

The mark [8] stands for this setting: Homo sapiens, MCF7, 48 h, read-out: MCF-7 IC50, MTT, 48-hour treatment, mean ± SD (n = 2).
Setting [9] is: read-out: HEK-293 IC50, MTT, 48-hour treatment, mean ± SD (n = 2).
Setting [10] is: read-out: PC-3 IC50, MTT, 48-hour treatment, mean ± SD (n = 2).
Where [11] appears, read: read-out: MCF-7 IC50, MTT, 48-hour treatment, mean ± SD (n = 2).

Consider `COc1ccc(-c2noc(-c3ccc(C)s3)c2C(F)(F)F)cc1OC` [TTI-13, 3-(3,4-dimethoxyphenyl)-5-(5-methylthiophen-2-yl)-4-(trifluoromethyl)isoxazole], for which the IC50 in test [1] was determined as 15.15 ± 0.1 µM; in test [2] (setting [8]) it was 13.4 ± 0.19 µM; in test [3] (setting [9]), 75.91 ± 0.16 µM; in test [4] (setting [10]), 14.2 ± 0.41 µM.

`COc1ccc(-c2noc(-c3cccs3)c2C(F)(F)F)cc1OC` [TTI-4, 3-(3,4-dimethoxyphenyl)-5-(thiophen-2-yl)-4-(trifluoromethyl)isoxazole]: the IC50 was found to be 11.6 ± 0.35 µM in test [1], 2.91 ± 0.13 µM in test [2] (setting [11]), 70.49 ± 0.22 µM in test [3] (setting [9]) and 8.08 ± 0.29 µM in test [4] (setting [10]). In test [2] (MCF-7 IC50 compared with TTI-3), the “superior anti-breast cancer activity than TTI-3” value is reported as 7 times.

Consider `FC(F)(F)c1c(-c2ccc(Cl)cc2)noc1-c1cccs1` [TTI-9], for which the IC50 was determined as 21.72 ± 0.19 µM in test [1], 20.4 ± 0.21 µM in test [2] (setting [11]), 96.6 ± 0.47 µM in test [3] (setting [9]) and 21.92 ± 0.21 µM in test [4] (setting [10]).

With `FC(F)(F)c1ccc(-c2noc(-c3cccs3)c2C(F)(F)F)cc1` [TTI-11], the IC50 in test [1] stood at 19.36 ± 0.19 µM; in test [2] (setting [11]) it was 19.3 ± 0.24 µM; in test [3] (setting [9]), 92.75 ± 0.15 µM; in test [4] (setting [10]), 20.99 ± 0.19 µM.

Turning to `FC(F)(F)c1c(-c2ccc3c(c2)OCCO3)noc1-c1cccs1` [TTI-5, 3-(2,3-dihydrobenzo[b][1,4]dioxin-6-yl)-5-(thiophen-2-yl)-4-(trifluoromethyl)isoxazole], the results for the IC50 in test [1], in test [3] (setting [9]) and in test [4] (setting [10]) were 28.6 ± 0.09 µM, 109.7 ± 0.13 µM and 26.89 ± 0.11 µM, respectively.

As for `FC(F)(F)c1c(-c2cnn3c(-c4ccccc4)ccnc23)noc1-c1cccs1` [TTI-15, 3-(7-phenylpyrazolo[1,5-a]pyrimidin-3-yl)-5-(thiophen-2-yl)-4-(trifluoromethyl)isoxazole], the IC50 in test [1] worked out at 14.3 ± 0.21 µM; in test [2] (setting [8]) it was 9.44 ± 0.22 µM; in test [3] (setting [9]) it was 74.3 ± 0.25 µM; in test [4] (setting [10]), 13.7 ± 0.39 µM.

Consider `COc1cc(-c2noc(-c3cccs3)c2C(F)(F)F)cc(OC)c1OC` [TTI-6, 5-(thiophen-2-yl)-4-(trifluoromethyl)-3-(3,4,5-trimethoxyphenyl)isoxazole], for which the IC50 in test [1] worked out at 10.9 ± 0.2 µM; in test [2] (setting [8]), 1.92 µM; in test [2] (setting [11]) it was 1.91 ± 0.09 µM; in test [3] (Homo sapiens, HEK293, 48 h, read-out: HEK-293 IC50, MTT, 48-hour treatment, mean ± SD (n = 2)), 68.29 ± 0.11 µM; in test [4] (setting [10]), 7.67 ± 0.31 µM. In test [2] (matches 4T1/MCF-7 IC50 ratio), the “selectivity for MCF-7 over other cancer cell lines (first value)” value is recorded as 5.70 fold. Also, in test [2] (matches PC-3/MCF-7 IC50 ratio), the “selectivity for MCF-7 over other cancer cell lines (second value)” value turned out to be 4 fold. Moreover, in test [2] (ratio of IC50 values), the “selectivity for MCF-7 cells over HEK-293 cell lines” value was determined as 35.62 fold. Further, the “nuclear / cell morphology (DAPI, AO staining)” value in the test with MCF-7 cells [5] is on record as “significant alteration in cell morphology”. In the test with MCF-7 cells [6], the “total apoptotic percentage (Q2 and Q4)” value is on record as 50.0 ± 1.3%. Also, the “relative fluorescence intensity vs control (ROS)” value in the test on MCF-7 cells [7] is “significant increase”.

Regarding `O=[N+]([O-])c1ccc(-c2noc(-c3cccs3)c2C(F)(F)F)cc1` [TTI-12, 3-(4-nitrophenyl)-5-(thiophen-2-yl)-4-(trifluoromethyl)isoxazole], the IC50 is 17 ± 0.31 µM in test [1], 17.03 ± 0.12 µM in test [2] (setting [11]), 83.77 ± 0.28 µM in test [3] (setting [9]) and 15.4 ± 0.25 µM in test [4] (setting [10]).

Consider `COc1ccc(-c2noc(-c3cccs3)c2C(F)F)cc1OC` [TTI-14, 4-(difluoromethyl)-3-(3,4-dimethoxyphenyl)-5-(thiophen-2-yl)isoxazole], for which the IC50 was found to be 11.7 ± 0.14 µM in test [1]; 9.09 ± 0.25 µM in test [2] (setting [11]); 71.14 ± 0.21 µM in test [3] (setting [9]); 13 ± 0.17 µM in test [4] (48 h, read-out: PC-3 IC50, MTT, 48-hour treatment, mean ± SD (n = 2)).

With `COc1ccc(-c2noc(-c3cccs3)c2C(F)(F)F)cc1` [TTI-3], the IC50 in test [1] worked out at 24.3 ± 0.24 µM; in test [2] (setting [11]), 21.5 ± 0.11 µM; in test [3] (setting [9]), 102.2 ± 0.27 µM; in test [4] (setting [10]) it was 21.97 ± 0.21 µM.

These data come from PMC12264769 (RSC Medicinal Chemistry, 2025).
